Columns and labels:
[1] = (§1) Fractional inhibitory concentration (FIC) tested against Peruvian PC49 cells, isolate from South America; type: functional, Plasmodium falciparum
In short: (§2)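 Parasite growth read by [3H]hypoxanthine incorporation in erythrocytes at 0.2% parasitemia and 1% hematocrit. Medium: folate- and PABA-free RPMI-1640 with 10% heat-inactivated human plasma or Albumax. Cultures were kept at 37 °C under 5% CO2/5% O2/90% N2, with label added at 42 h and 66 h total incubation. Counts were taken after freeze-thaw harvest, IC50 came from nonlinear logistic fits, and FIC index was derived from isobologram.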

[2] = test system: Plasmodium falciparum; assay: Fractional inhibitory concentration (FIC) against Plasmodium falciparum W2 of equimolar (1:1) combination dose with chloroquine; type: functional; in short: as §2
[3] = (§3) Fractional inhibitory concentration (FIC) tested against RCS cells, isolate from Brazil.; type: functional, Plasmodium falciparum; in short: as §2
[4] = test system: Plasmodium falciparum; assay: Fractional inhibitory concentration (FIC) tested against TM91C235 isolate.; type: functional; in short: as §2
[5] = test system: Plasmodium falciparum; assay: In vitro anti-MDR effect in chloroquine and mefloquine resistant TM91C235 cell lines at 50 ng/ml concentration; type: functional
In short: (§4)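 TM91C235 P. falciparum in erythrocytes at 0.2% parasitemia and 1% hematocrit, in folate- and PABA-free RPMI-1640 with 10% heat-inactivated human plasma or Albumax. Incubated 66 h at 37 °C under 5% CO2/5% O2/90% N2, with 3H-hypoxanthine added at 42 h. Cells lysed by freezing at -70 °C and harvested; inhibition of isotope incorporation read by scintillation counting.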

[6] = test system: Plasmodium falciparum; assay: In vitro anti-MDR effect in chloroquine and mefloquine resistant TM91C235 cell lines at 5000 ng/ml concentration; type: functional; in short: as §4
[7] = test system: Plasmodium falciparum; assay: In vitro anti-MDR effect in chloroquine resistant TM91C235 cell lines at 500 ng/ml concentration in the presence of 10 ng/mL chloroquine; type: functional
In short: (§5)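 Test agent was combined with chloroquine at 10 ng/mL. TM91C235 was cultured in erythrocytes at 0.2% parasitemia and 1% hematocrit, in folate- and PABA-free RPMI-1640, for 66 h at 37 °C under 5% CO2/5% O2/90% N2. 3H-hypoxanthine was added at 42 h, and cell suppression was taken from scintillation counts of harvested lysates.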

[8] = test system: Plasmodium falciparum; assay: In vitro anti-MDR effect in mefloquine resistant TM91C235 cell lines at 50 ng/ml concentration in the presence of 5 ng/mL mefloquine; type: functional
In short: (§6)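 Mefloquine was held at 5 ng/mL, combined with test agent. Parasites (TM91C235) were in erythrocytes at 0.2% parasitemia and 1% hematocrit, in folate/PABA-free RPMI-1640 with human plasma or Albumax. Incubation was 66 h at 37 °C in 5% CO2/5% O2/90% N2, with 3H-hypoxanthine added for the last 24 h. Incorporation was counted after freeze-lysis and harvesting.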

[9] = test system: Plasmodium falciparum; assay: In vitro anti-MDR effect in mefloquine resistant TM91C235 cell lines at 5000 ng/ml concentration in the presence of 5 ng/mL mefloquine; type: functional; in short: as §6
[10] = test system: Plasmodium falciparum; assay: In vitro anti-MDR effect in chloroquine and mefloquine resistant TM91C235 cell lines at 500 ng/ml concentration; type: functional; in short: as §4
[11] = test system: Plasmodium falciparum; assay: In vitro anti-MDR effect in chloroquine resistant TM91C235 cell lines at 50 ng/ml concentration in the presence of 10 ng/mL chloroquine; type: functional; in short: as §5
[12] = test system: Plasmodium falciparum; assay: In vitro anti-MDR effect in chloroquine resistant TM91C235 cell lines at 5000 ng/ml concentration in the presence of 10 ng/mL chloroquine; type: functional; in short: as §5
[13] = test system: Plasmodium falciparum; assay: In vitro anti-MDR effect in mefloquine resistant TM91C235 cell lines at 500 ng/ml concentration in the presence of 5 ng/mL mefloquine; type: functional; in short: as §6
[14] = as §1; type: functional; in short: as §2
[15] = as §3; type: functional; in short: as §2
[16] = test system: Plasmodium falciparum; assay: Fractional inhibitory concentration (FIC) against Plasmodium falciparum W2 at equimolar (1:1) combination dose with chloroquine; type: functional; in short: as §2
[17] = test system: Plasmodium falciparum; assay: Fractional inhibitory concentration (FIC) tested against TM91C235 cells, isolate from South east Asia.; type: functional; in short: as §2
[18] = test system: Plasmodium falciparum; assay: Fractional inhibitory concentration (FIC) (1:1 combination of compound and chloroquine) was tested in Plasmodium falciparum W2 clone.; type: functional; in short: as §2
[19] = test system: Plasmodium falciparum; assay: Fractional inhibitory concentration (FIC) tested against TM91C235 cells, isolate from South east Asia; type: functional; in short: as §2

SMILES	FIC [1]	FIC [2]	FIC [3]	FIC [4]	Suppression [5]	Suppression [6]	Suppression [7]	Suppression [8]	Suppression [9]	Suppression [10]	Suppression [11]	Suppression [12]	Suppression [13]	FIC [14]	FIC [15]	FIC [16]	FIC [17]	FIC [18]	FIC [19]
c1ccc2c(c1)CCc1ccccc1N2CCCCN1CCOCC1	0.78	0.31	0.89	0.54	–	–	–	–	–	–	–	–	–	–	–	–	–	–	–
CN1CCN(CCCCN2c3ccccc3CCc3ccccc32)CC1	–	0.52	0.66	0.54	–	–	–	–	–	–	–	–	–	–	–	–	–	–	–
c1ccc2c(c1)CCc1ccccc1N2CCCCN1CCCCC1	0.73	0.45	0.36	0.54	–	–	–	–	–	–	–	–	–	–	–	–	–	–	–
c1ccc(CN(CCCCN2c3ccccc3CCc3ccccc32)Cc2ccccc2)cc1	–	–	–	–	11%	13%	8%	14%	19%	17%	6%	13%	22%	–	–	–	–	–	–
COc1ccc(CCN(C)CCCC(C#N)(c2ccc(OC)c(OC)c2)C(C)C)cc1OC (configuration not stated) [VERAPAMIL]	–	0.51	–	–	–	–	–	–	–	–	–	–	–	0.61	0.63	–	–	–	–
CCN(CC)CCCCN1c2ccccc2C=Cc2ccccc21	0.6	0.53	0.39	0.33	–	–	–	–	–	–	–	–	–	–	–	–	–	–	–
CN(C)CCCCN1c2ccccc2CCc2ccccc21	0.62	0.23	0.52	0.26	59%	96%	99%	43%	95%	73%	99%	100%	70%	–	–	–	–	–	–
c1ccc2c(c1)CCc1ccccc1N2CCCCCCN1CCCC1	0.92	0.57	0.6	0.54	–	–	–	–	–	–	–	–	–	–	–	–	–	–	–
C1=Cc2ccccc2N(CCCCN2CCCC2)c2ccccc21	0.74	0.33	0.59	0.49	–	–	–	–	–	–	–	–	–	–	–	–	–	–	–
c1ccc2c(c1)Sc1ccccc1N2CCCCN1CCCCC1	0.83	0.49	0.68	0.52	–	–	–	–	–	–	–	–	–	–	–	–	–	–	–
CN(C)CCCCN1c2ccccc2Sc2ccccc21	–	–	–	–	17%	92%	97%	2%	92%	27%	30%	100%	31%	–	0.51	0.23	0.28	–	–
c1ccc2c(c1)Sc1ccccc1N2CCCCN1CCCC1	0.5	0.21	0.51	0.25	38%	96%	99%	33%	95%	70%	99%	100%	67%	–	–	–	–	–	–
CN1CCN(CCCCN2c3ccccc3Sc3ccccc32)CC1	0.98	0.4	0.49	0.48	–	–	–	–	–	–	–	–	–	–	–	–	–	–	–
CCN(CC)CCCCN1c2ccccc2CCc2ccccc21	0.57	0.39	0.57	0.41	62%	100%	100%	64%	100%	95%	99%	100%	95%	–	–	–	–	–	–
CCN(CC)CCCCN1c2ccccc2Sc2ccccc21	0.41	–	0.41	–	26%	100%	99%	17%	100%	38%	31%	100%	30%	–	–	–	–	0.23	0.29
CCN(CC)CCCCCCN1c2ccccc2CCc2ccccc21	–	0.48	0.72	0.59	–	–	–	–	–	–	–	–	–	–	–	–	–	–	–
c1ccc2c(c1)CCc1ccccc1N2CCCCCN1CCCC1	0.59	0.48	0.37	0.55	–	–	–	–	–	–	–	–	–	–	–	–	–	–	–
c1ccc(CN(CCCCN2c3ccccc3Sc3ccccc32)Cc2ccccc2)cc1	–	–	–	–	7%	22%	16%	0%	9%	10%	12%	25%	3%	–	–	–	–	–	–
CCN(CC)CCCCCN1c2ccccc2CCc2ccccc21	0.82	0.44	0.36	0.48	–	–	–	–	–	–	–	–	–	–	–	–	–	–	–
CN(CCCCN1c2ccccc2CCc2ccccc21)Cc1ccccc1	–	–	–	–	30%	60%	20%	20%	41%	32%	10%	33%	22%	–	–	–	–	–	–
c1ccc2c(c1)CCc1ccccc1N2CCCCN1CCCC1	0.66	0.32	0.51	0.42	58%	100%	100%	64%	100%	98%	99%	100%	96%	–	–	–	–	–	–
CN(CCCCN1c2ccccc2Sc2ccccc21)Cc1ccccc1	–	–	–	–	13%	35%	27%	0%	13%	18%	14%	62%	0%	–	–	–	–	–	–
c1ccc2c(c1)Sc1ccccc1N2CCCCN1CCOCC1	0.81	0.39	0.37	0.32	–	–	–	–	–	–	–	–	–	–	–	–	–	–	–

Source: ChEMBL document CHEMBL1135479, “Design, synthesis, and evaluation of new chemosensitizers in multi-drug-resistant Plasmodium falciparum” (2002)
